TAAR1 ag: human TAAR1 agonists, primary screen, Fluo-8 calcium fluorescence, CHO RD-HGA16 cells; Trace amine-associated receptor 1 (Homo sapiens), Q96RJ0; vehicle wells 0%, saturating PEA agonist 100%; activation, % at 3 µM; 360,000 compounds, 0.99% hits;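 active = activation above the mean activation of all test compounds in the run plus 3 SD, cut at about 38% in these data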
Target sequence (Q96RJ0 whole entry, looked up): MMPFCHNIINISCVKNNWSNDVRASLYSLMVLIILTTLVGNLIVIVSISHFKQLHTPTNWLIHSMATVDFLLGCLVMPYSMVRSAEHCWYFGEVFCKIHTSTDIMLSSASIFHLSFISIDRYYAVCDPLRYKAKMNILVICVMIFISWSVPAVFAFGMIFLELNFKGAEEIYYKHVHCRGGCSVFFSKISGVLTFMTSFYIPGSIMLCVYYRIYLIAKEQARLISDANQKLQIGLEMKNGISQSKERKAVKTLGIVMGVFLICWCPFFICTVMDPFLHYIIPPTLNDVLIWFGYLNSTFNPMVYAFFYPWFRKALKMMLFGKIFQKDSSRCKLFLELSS
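Test system: RD-HGA16 (CHO) cells co-expressing Gα16 and hTAAR1 | Doses: Single dose, 3 µM | Schedule: 17-24 h seeding, 75 min 37 °C dye, 30 min RT | Evaluation: % activation from peak over basal fluorescence ratio, DMSO-to-PEA scaled | Technique: Kinetic Fluo-8 calcium fluorescence | Benchmarks: Low control DMSO, high control PEA (EC100)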
TAAR1 antagonist: human TAAR1 antagonists, primary screen, Fluo-8 calcium fluorescence, CHO RD-HGA16 cells; antagonist; inhibition, % at 3 µM; 360,000 compounds, 1.5% hits;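 active = inhibition above a per-plate cutoff, the mean inhibition of test compounds on that plate plus 3 SD, cut at about 49% in these data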
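Test system: CHO RD-HGA16 cells bearing hTAAR1 | Reagent: β-PEA, EC80 | Compound dosing: 3 µM, single point | Schedule: Dye loading 75 min at 37 °C, then 30 min room temperature | Signal: Calcium fluorescence with Fluo-8 | Evaluation: Percent inhibition of PEA-evoked calcium signal, max/basal emission ratio | Control set: DMSO-only wells and EC80 β-PEA-stimulated wells | Repeats: Singlicate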
OX1R antag-1: OX1R (HCRTR1) antagonists, primary screen, fluorescence, CHO/OX1R cells, Fluo-8 calcium, orexin A. Orexin/Hypocretin receptor type 1 (Homo sapiens), O43613. Fluo-8 calcium fluorescence. inhibition, % at 5 µM. 330,000 compounds, 0.43% hits;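 active = inhibition above its plate's threshold, mean inhibition of all tested compounds on the plate plus 3 SD, cut at about 37% in these data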
CHO parental Ca: ATP-evoked calcium signal inhibitors, parental CHO, primary screen, counter-screen for OX1R antagonist project, cell-based, fluorescence, Fluo-8 calcium dye; AID 463079, 2010; inhibition, % at 5.6 µM; 330,000 compounds, 0.63% hits; parental CHO-K1, ATP-induced calcium, Fluo-8 fluorescence;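 active = inhibition above that plate's mean sample inhibition plus 3 SD, cut at about 26% in these data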
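Measured by: calcium-sensitive Fluo-8 fluorescence / Test system: CHO parental line / Controls: ATP-challenged DMSO wells low, unchallenged DMSO wells high / Measure: % inhibition / Compound: single nominal dose of 5.6 µM per compound / Replicates: single well per compound, no replicates / Reagent: ATP as calcium-mobilizing challenge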
OX1R antag-2: antagonists of human orexin 1 receptor (OX1R). Orexin/Hypocretin receptor type 1 (Homo sapiens), O43613. OX1R-expressing cells, FRET antagonist read-out. inhibition, % at 6.6 µM. 330,000 compounds, 1.8% hits. AID 485270, 2010; in the data active = inhibition mostly above about 38%, no sharp cut-off; inactive = mostly below about 40%
GPR7 antagonist: GPR7 receptor antagonists, primary screen, cell-based, fluorescence, single concentration; Neuropeptides B/W receptor type 1 (Homo sapiens), P48145; inhibition, % at 4.4 µM; 290,000 compounds, 1.1% hits; GPR7-expressing cells, fluorescence antagonist assay; in the data active = inhibition above about 16%, passing the limit was not always enough;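 note: cells stimulated with the agonist NPW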
Target sequence (P48145 whole entry, looked up): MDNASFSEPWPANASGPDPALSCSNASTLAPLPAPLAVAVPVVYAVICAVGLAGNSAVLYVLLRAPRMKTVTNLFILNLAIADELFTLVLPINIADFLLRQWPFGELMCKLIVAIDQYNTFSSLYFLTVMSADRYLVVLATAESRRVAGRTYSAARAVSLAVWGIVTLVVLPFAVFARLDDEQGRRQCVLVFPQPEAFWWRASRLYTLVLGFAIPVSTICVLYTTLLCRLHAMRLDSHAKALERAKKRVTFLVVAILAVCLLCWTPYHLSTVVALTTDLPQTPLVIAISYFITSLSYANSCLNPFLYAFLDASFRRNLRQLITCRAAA
TAAR1 ag conf: human TAAR1 agonists, retest of hits, confirmation, Fluo-8 calcium fluorescence, CHO RD-HGA16 cells | shares compounds with TAAR1 ag | scaled: DMSO 0%, maximal phenethylamine 100% | activation, % at 3 µM | 2,400 compounds, 82% hits;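 active = activation above a cutoff set at the run's mean compound activation plus 3 SD, cut at about 39% in these data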
Ga16 nonsel ag: nonselective calcium mobilization agonists, CHO-Ga16 cells, counter-screen for hTAAR1 agonist project, cell-based, fluorescence, CHO-Ga16 parental line. shares compounds with TAAR1 ag. Fluo-8 calcium fluorescence; normalized to maximal ATP response, DMSO zero. activation, % at 3 µM. 2,400 compounds, 50% hits;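 active = activation above the run cutoff, the mean activation over all tested wells plus 3 SD, cut at about 12% in these data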
TAAR1 desensitize: TAAR1 desensitization by agonist hits, confirmation, counter-screen for TAAR1 agonist project, cell-based, fluorescence, tachyphylaxis. shares compounds with TAAR1 ag. CHO RD-HGA16 hTAAR1, Fluo-8 calcium, beta-PEA response inhibition. inhibition, % at 3 µM. 2,400 compounds, 46% hits. AID 651951, 2012;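 active = inhibition above the run cutoff, the mean inhibition of all test compounds plus 3 SD, cut at about 49% in these data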;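 note: beta-PEA stimulus applied at its EC80; loss of beta-PEA calcium signal after compound pretreatment read as receptor desensitization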
Ga16 antag count: inhibition of ATP-evoked calcium response in CHO-Ga16 cells, counter-screen for TAAR1 agonist project, cell-based, fluorescence; shares compounds with TAAR1 ag; CHO-Ga16 ATP-induced calcium, Fluo-8 fluorescence; inhibition, % at 3 µM; 2,400 compounds, 39% hits;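 active = inhibition above the plate's mean compound inhibition plus 3 SD, computed per plate, cut at about 22% in these data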
Numbers stand for hits; 0 = inactive; - = no result shown. Compounds with a hit are over-represented: about 4.6% of the library has one in this group of screens.

SMILES	TAAR1 ag	TAAR1 antagonist	OX1R antag-1	CHO parental Ca	OX1R antag-2	GPR7 antagonist	TAAR1 ag conf	Ga16 nonsel ag	TAAR1 desensitize	Ga16 antag count
O=C(N[C@H](C(=O)N1CCC[C@H]1C(=O)NCCc1ccccc1Cl)C1CCCCC1)C1CC1	45.9	0	-	-	-	-	73.2	0	78.4	0
COc1ccc(CC(N)c2csc(Nc3cc(NCCCO)ncn3)n2)cc1 (centres undefined)	0	0	-	-	-	-	-	-	-	-
O=C(NCc1ccccc1)[C@H]1CCCN1C(=O)[C@H]1CCCN1C(=O)c1cccc2ccccc12	0	0	-	-	-	-	-	-	-	-
Cc1ccc(NC(=S)N/N=C2\CCCCC2C)cc1 (centres undefined)	0	0	0	0	0	0	-	-	-	-
CCCC[C@@H]1CNCCN1CCc1cccc2ccccc12	65.7	74.7	0	0	0	-	70.2	0	87.4	0
COC(=O)[C@@]1(Cc2ccc(F)cc2)[C@H]2c3cc(C(=O)N4CCCC4)n(CC4CC4)c3C[C@H]2CN1C(=O)c1ccccc1	69.8	0	-	-	-	-	76.3	38.3	52.5	32.4
C=CCOc1c(Cl)cc(CNCCCN2CCOCC2)cc1OC	0	0	0	0	0	0	-	-	-	-
CCOc1ccc(-c2c(C(=O)N/N=C/c3ccsc3)nnn2-c2nonc2N)cc1	119.1	0	0	0	0	0	111.0	73.9	0	0
Nc1nonc1-n1nnc(C(=O)N/N=C/c2ccc3c(c2)OCO3)c1-c1ccccc1	75	0	0	0	0	0	45	26	0	0
COc1ccc(NC(=O)CN(C)C(=O)CCNC(=O)Nc2ccccc2)cc1	0	0	-	-	-	-	-	-	-	-
COc1cc(NC(=O)[C@H]2O[C@@H](n3cnc4c(N)ncnc43)[C@H](O)[C@@H]2O)cc(OC)c1OC	0	0	-	-	-	-	-	-	-	-
Cc1cc(N2CCN(CC(C)(C)O)C[C@@H]2C)ccc1N1CCN(CC(C)(C)O)[C@@H](C)C1	0	0	-	-	-	-	-	-	-	-
CC1CCCCC1NC(=O)CSc1nnc(-c2ccco2)n1N (centres undefined)	73	0	-	-	-	-	0	0	0	0
COc1ccccc1CNC(=O)COC(=O)/C=C/c1ccc(OC(F)F)c(OC)c1	92.2	78.3	0	0	0	-	47.0	22.8	56.9	23.0
O=C(O)C1CCCCC1C(=O)NCCc1ccccc1 (centres undefined)	97.5	85.8	0	0	0	0	106.2	0	91.7	0
CC(=O)Nc1ccc2c(=O)n(-c3ccccc3)sc2c1	83	69	-	-	-	-	131	51	102	52
COC(=O)C1=C(C)N(Cc2cccc(C(F)(F)F)c2)C(=NCc2ccc3c(c2)OCO3)NC1c1ccc(F)cc1 (centres undefined)	48	50	-	-	-	-	0	15	0	36
Cc1nc2c(o1)C(=O)c1ccccc1C2=Nc1ccccc1	0	0	-	-	-	-	-	-	-	-
COC(=O)[C@]12C[C@H](CC(=O)N3CCN(C(=O)c4ccco4)CC3)C(=O)N(Cc3ccccc3)C1=C[C@H](C(C)(C)C)O[C@@H]2C	0	0	-	-	-	-	-	-	-	-
CCOC(=O)c1c(C)[nH]c(C)c1S(=O)(=O)NCCc1sccc1C	53.8	0	0	0	0	0	0	0	0	0
COc1ccccc1CCn1cnc(Cc2ccccc2)c1C(C)C	54.0	0	-	-	-	-	71.8	0	58.8	21.8
O=C(CSC1=NS(=O)(=O)c2ccccc2N1)NCCc1ccccc1	89	71	0	0	0	-	89	0	75	0
CCn1cc(C(=O)N2CCN(c3ccc(F)cc3)CC2)c2cc(OC)c(OC)cc2c1=O	0	0	0	0	0	0	-	-	-	-
CCNC(=O)OC[C@H]1O[C@H](C#Cc2ccc(C(C)(C)C)cc2)C=C[C@H]1O	0	0	-	-	-	-	-	-	-	-
O=C(NCCc1ccccc1)c1ccc(NC(=O)C2CCC2)cc1	0	0	-	-	-	-	-	-	-	-
SMILES	TAAR1 ag	TAAR1 antagonist	OX1R antag-1	CHO parental Ca	OX1R antag-2	GPR7 antagonist	TAAR1 ag conf	Ga16 nonsel ag	TAAR1 desensitize	Ga16 antag count
Cc1cc(C(=O)CN2C(=O)NC(C)(c3ccc(F)c(F)c3)C2=O)c(C)n1C1CC1 (centres undefined)	68.1	0	-	-	-	-	84.3	30.2	0	0
CNc1nc(SCC(=O)Nc2ccc(Cl)c(Cl)c2)nc(N2CCOCC2)n1	0	0	0	0	0	0	-	-	-	-
COC(=O)c1cc2c(c3c4ccccc4n(S(=O)(=O)c4ccc(OC)cc4)c13)C(=O)N(C)C2	0	0	-	-	-	-	-	-	-	-
S=C(NCCc1ccccc1)N1CCn2cccc2C1c1cccnc1 (centres undefined)	56.5	0	0	0	0	0	62.2	0	0	26.6
Oc1cccc(C=NN=C2c3ccccc3-c3ccccc32)c1	0	0	-	-	-	-	-	-	-	-
COc1cccc(C(=O)Oc2cc(N)n(S(=O)(=O)c3ccc(C)cc3)n2)c1OC	63.7	0	0	0	0	0	50.5	14.3	0	0
COC(=O)C1=C(C)N(C)C(=NCc2cccc(C(F)(F)F)c2)NC1c1cccc(F)c1 (centres undefined)	0	0	-	-	-	-	-	-	-	-
Cn1sc2ccccc2c1=O	46	0	-	-	-	-	0	26	0	0
CCCCNC(=O)C(CC)(ONc1ccccc1C(F)(F)F)c1ccccc1 (centres undefined)	0	0	0	0	0	-	-	-	-	-
CC(C)[C@H](NS(=O)(=O)c1ccc(F)cc1F)C(=O)N1CCC[C@H]1C(=O)NCc1ccccc1	0	0	-	-	-	-	-	-	-	-
CC(=O)c1ccc(N2CCN(C(=O)c3ccc(Cn4c(=S)[nH]c5ccc(N6CCOCC6)cc5c4=O)cc3)CC2)cc1	52.9	0	0	0	0	0	0	0	0	0
CCOC(=O)C1CCN(C(=O)c2cc3cc4ccc(OC)cc4nc3o2)CC1	0	0	0	0	0	0	-	-	-	-

Screens: PubChem, The Scripps Research Institute Molecular Screening Center
